Activity calls are given as the source filed them. The rule behind the calls is not given here. Where a SMILES comes first, the peptide text is derived from it. Bridges are numbered along the chain shown (N, C = ends). [ ]: non-standard residue; d: D form. 2Nal = N[C@@H](Cc1ccc2ccccc2c1)C(=O)O
Assays:
Urotensin-2 receptor [1] = molecular target: T1, Urotensin-2 receptor (Rattus norvegicus, UniProt P49684); test: Antagonist activity at rat urotensin 2 receptor expressed in CHOK1 cells assessed as inhibition of urotensin 2-induced intracellular calcium mobilization after 1 hr by FLIPR assay; format: functional, cell-based, CHO-K1
T1 sequence (P49684 whole entry): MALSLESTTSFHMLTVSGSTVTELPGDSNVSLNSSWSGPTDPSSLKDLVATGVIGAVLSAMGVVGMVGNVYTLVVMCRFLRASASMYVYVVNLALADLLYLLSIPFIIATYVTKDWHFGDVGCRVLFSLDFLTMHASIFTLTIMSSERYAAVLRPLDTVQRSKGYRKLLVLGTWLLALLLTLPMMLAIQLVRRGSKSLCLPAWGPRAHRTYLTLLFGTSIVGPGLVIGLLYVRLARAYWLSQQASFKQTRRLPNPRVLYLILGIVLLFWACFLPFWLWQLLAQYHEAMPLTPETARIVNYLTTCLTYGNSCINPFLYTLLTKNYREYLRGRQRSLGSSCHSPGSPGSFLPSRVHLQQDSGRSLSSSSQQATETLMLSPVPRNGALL
How it was run: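 Stable CHO-K1 line expressing rat UT, selected with G418 and seeded 24 h ahead. Cells loaded with calcium dye for 1 h at 37 °C in HBSS/20 mM HEPES/0.1% BSA/2.5 mM probenecid, pH 7.4. Compound preincubated 10 min, then agonist added: goby U-II 0.1 nM or peptide agonist 0.3 or 1 nM. FLIPR calcium read at 23 °C; N = 2-6.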

Urotensin-2 receptor [2] = molecular target: T2, Urotensin-2 receptor (Homo sapiens, UniProt Q9UKP6); test: Displacement of [125I]urotensin 2 from urotensin 2 receptor in human RMS13 cells by scintillation proximity assay; format: cell-based
T2 sequence (Q9UKP6 whole entry): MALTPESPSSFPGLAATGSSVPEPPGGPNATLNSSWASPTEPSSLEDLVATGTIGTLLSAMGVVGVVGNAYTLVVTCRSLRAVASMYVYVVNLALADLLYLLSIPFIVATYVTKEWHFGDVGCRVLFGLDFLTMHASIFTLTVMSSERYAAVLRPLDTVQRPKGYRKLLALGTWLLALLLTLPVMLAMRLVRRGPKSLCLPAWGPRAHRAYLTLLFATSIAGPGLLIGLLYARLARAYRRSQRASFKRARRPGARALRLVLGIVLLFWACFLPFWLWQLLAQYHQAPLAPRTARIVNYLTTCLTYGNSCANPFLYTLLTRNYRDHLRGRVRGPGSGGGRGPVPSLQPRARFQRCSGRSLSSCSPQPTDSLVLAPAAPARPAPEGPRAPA

Urotensin-2 receptor [3] = molecular target: T2, Urotensin-2 receptor; test: Antagonist activity at urotensin 2 receptor in human RMS13 cells assessed as inhibition of urotensin 2-induced intracellular calcium mobilization after 1 hr by FLIPR assay; format: functional, cell-based
How it was run: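 Human rhabdomyosarcoma (RMS13) cells expressing endogenous UT. Inhibition of U-II-driven calcium mobilization measured by FLIPR; N = 2-6.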

Rattus norvegicus [4] = test: Inhibition of ear flushing in Sprague-Dawley rat ear-flush model assessed as complete attenuation of urotensin 2-induced increase in ear pinna temperature at 10 mg/kg, iv administered 15 mins prior to urotensin 2 challenge; format: functional, organism-based; design: dose 10 mg/kg
Rattus norvegicus [5] = test: Inhibition of ear flushing in Sprague-Dawley rat ear-flush model assessed as attenuation of urotensin 2-induced increase in ear pinna temperature at 3 mg/kg, iv administered 15 mins prior to urotensin 2 challenge; format: functional, organism-based; design: dose 3 mg/kg
[6] = Inhibition of alpha1 adrenergic receptor at 10 uM
How it was run: (§1)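 Part of a contract panel of 50 receptors and ion channels. Each target was run as a binding assay with a reference ligand, with the test compound at 10 μM.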

[7] = molecular target: T3, Muscarinic acetylcholine receptor M1 (Homo sapiens) (UniProt P11229); test: Inhibition of human muscarinic M1 receptor at 10 uM
T3 sequence (whole entry): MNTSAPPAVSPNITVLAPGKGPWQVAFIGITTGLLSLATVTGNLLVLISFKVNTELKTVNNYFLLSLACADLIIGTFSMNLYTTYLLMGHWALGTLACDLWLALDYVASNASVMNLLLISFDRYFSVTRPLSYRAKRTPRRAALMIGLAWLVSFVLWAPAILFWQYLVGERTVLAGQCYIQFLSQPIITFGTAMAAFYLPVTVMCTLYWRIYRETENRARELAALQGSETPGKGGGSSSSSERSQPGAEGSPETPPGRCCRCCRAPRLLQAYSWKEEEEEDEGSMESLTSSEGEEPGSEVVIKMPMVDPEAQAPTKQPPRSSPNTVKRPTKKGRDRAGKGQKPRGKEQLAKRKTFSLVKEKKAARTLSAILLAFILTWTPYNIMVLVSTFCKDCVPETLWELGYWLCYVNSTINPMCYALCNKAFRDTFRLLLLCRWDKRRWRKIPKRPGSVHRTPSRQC

[8] = molecular target: Muscarinic acetylcholine receptor M3 (Homo sapiens) (UniProt P20309); test: Inhibition of human muscarinic M3 receptor at 10 uM
Muscarinic acetylcholine receptor M3 (Homo sapiens), sequence (P20309 whole entry, looked up): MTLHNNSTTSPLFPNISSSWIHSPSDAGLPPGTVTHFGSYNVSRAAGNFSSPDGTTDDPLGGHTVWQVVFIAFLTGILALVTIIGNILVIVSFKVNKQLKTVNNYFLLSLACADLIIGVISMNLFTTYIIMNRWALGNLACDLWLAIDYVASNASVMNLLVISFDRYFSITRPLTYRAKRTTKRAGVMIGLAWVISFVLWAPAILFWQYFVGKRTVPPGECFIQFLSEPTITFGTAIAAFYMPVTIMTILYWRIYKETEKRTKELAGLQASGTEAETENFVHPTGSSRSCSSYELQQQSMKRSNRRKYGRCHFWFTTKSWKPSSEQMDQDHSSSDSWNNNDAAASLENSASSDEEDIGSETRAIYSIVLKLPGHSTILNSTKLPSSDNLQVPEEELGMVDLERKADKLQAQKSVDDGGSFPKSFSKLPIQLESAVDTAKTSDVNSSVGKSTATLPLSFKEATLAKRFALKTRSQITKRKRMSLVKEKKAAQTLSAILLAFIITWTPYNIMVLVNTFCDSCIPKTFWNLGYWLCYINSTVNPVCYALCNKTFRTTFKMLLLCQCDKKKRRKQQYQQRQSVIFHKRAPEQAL

[9] = molecular target: T4, 5-hydroxytryptamine receptor 1A (Homo sapiens) (UniProt P08908); test: Inhibition of human 5HT1A receptor at 10 uM
T4 sequence (whole entry): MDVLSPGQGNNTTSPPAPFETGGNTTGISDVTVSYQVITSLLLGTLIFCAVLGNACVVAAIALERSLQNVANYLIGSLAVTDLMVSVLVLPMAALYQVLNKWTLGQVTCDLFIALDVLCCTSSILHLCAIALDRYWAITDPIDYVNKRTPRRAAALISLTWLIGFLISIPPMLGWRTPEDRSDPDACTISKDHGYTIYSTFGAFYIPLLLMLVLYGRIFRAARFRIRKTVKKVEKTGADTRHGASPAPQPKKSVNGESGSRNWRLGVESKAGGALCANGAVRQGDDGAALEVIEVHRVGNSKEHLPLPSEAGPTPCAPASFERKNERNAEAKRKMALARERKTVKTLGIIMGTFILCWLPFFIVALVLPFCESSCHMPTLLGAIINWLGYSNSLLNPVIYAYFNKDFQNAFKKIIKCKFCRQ

[10] = molecular target: 5-hydroxytryptamine receptor 1B (Homo sapiens) (UniProt P28222); test: Inhibition of 5HT1B receptor at 10 uM
5-hydroxytryptamine receptor 1B (Homo sapiens), sequence (P28222 whole entry): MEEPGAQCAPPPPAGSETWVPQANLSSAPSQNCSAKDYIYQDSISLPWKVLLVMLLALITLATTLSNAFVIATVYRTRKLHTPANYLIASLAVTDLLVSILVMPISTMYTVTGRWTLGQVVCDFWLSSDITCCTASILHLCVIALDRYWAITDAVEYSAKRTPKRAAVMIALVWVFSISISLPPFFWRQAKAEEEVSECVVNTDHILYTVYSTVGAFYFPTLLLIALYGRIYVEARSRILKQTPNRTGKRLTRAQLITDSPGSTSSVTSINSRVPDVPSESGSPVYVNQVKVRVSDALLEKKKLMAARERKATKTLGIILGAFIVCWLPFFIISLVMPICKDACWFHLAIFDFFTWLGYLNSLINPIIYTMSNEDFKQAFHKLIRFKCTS

[11] = Inhibition of sodium channel site 2 at 10 uM; how it was run: as §1
Aorta = test: Vasorelaxant activity in Wistar rat thoracic aortic ring assessed as inhibition of contraction at 100 nM
Urotensin-2 receptor [12] = molecular target: T1, Urotensin-2 receptor; test: Antagonist activity at rat urotensin 2 receptor expressed in CHOK1 cells assessed as inhibition of urotensin 2-induced intracellular calcium mobilization after 10 min by FLIPR assay
Urotensin-2 receptor [13] = molecular target: T1, Urotensin-2 receptor; test: Displacement of [125I]urotensin 2 from rat urotensin 2 receptor expressed in CHOK1 cells by scintillation proximity assay; format: cell-based, CHO-K1
How it was run: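 Membranes from CHO cells stably expressing rat UT were precoupled to WGA-coated SPA beads (15 μg membrane/mg beads, 30 min, room temperature) in 50 mM Tris-HCl, 5 mM MgCl2, 0.1% BSA, pH 7.4. Final conditions: 1.0 mg beads per well, 0.17 nM [125I]-[Tyr]-rat U-II, and varied compound concentrations, shaken 3 h at 22 °C. Nonspecific binding was defined with 1 μM rat U-II.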

[14] = Half life in human liver microsomes; format: ADME, Microsome
[15] = Oral bioavailability in rat; format: ADME, organism-based; settings: in vivo
[16] = Half life in rat; format: ADME, organism-based; settings: in vivo
[17] = in the assay text read “after 10 min” for “after 1 hr”

Row | Compound | Ki (Urotensin-2 receptor [2]) | IC50 (Urotensin-2 receptor [3]) | IC50 (Urotensin-2 receptor [12]) | also measured
1 | CCN1CCN(c2cccc3c2CN([C@H](CCCNS(=O)(=O)c2cccs2)c2ccc(OC)c(OC)c2)C3=O)CC1 | – | – | – | Activity (Rattus norvegicus [4]): Active; Activity (Rattus norvegicus [5]): Active; inhibition [6]: 68%; inhibition [7]: 65%; inhibition [8]: 55%; inhibition [9]: 93%; inhibition [10]: 66%; inhibition [11]: 59%; inhibition at 0.1 µM (Aorta): 74%
2 | CCN1CCN(c2cccc3c2CN([C@H](CCCNC(=O)c2cccs2)c2ccc(OC)c(OC)c2)C3=O)CC1 | – | 0.14 µM | – | –
3 | COc1ccc([C@@H](CCCNS(=O)(=O)c2ccc(Cl)s2)N2C(=O)c3cccc(N4CCN([C@H](C)c5ccccc5)CC4)c3C2=O)cc1OC | – | – | 1.7 µM | –
4 | COc1ccc(C(CN)N2C(=O)c3cccc(N4CCN([C@@H](C)c5ccccc5)CC4)c3C2=O)cc1OC (stereo not given in full) | 0.7 µM | – | – | IC50 (Urotensin-2 receptor [1]; [17]): 0.3 µM
5 | COc1cc(Br)c(S(=O)(=O)Nc2ccc(C(F)(F)F)c(O[C@@H]3CCN(C)C3)c2)cc1OC | – | – | – | IC50 (Urotensin-2 receptor [1]; [17]): 0.034 µM; Activity (Rattus norvegicus [4]): Active; inhibition at 0.1 µM (Aorta): 97%
6 | COc1ccc([C@@H](CCCNS(C)(=O)=O)N2C(=O)c3cccc(N4CCN([C@H](C)c5ccccc5)CC4)c3C2=O)cc1OC | 1.4 µM | – | 0.11 µM | –
7 | CCN1CCN(c2cccc3c2CN([C@H](CCCN(C)S(=O)(=O)c2cccs2)c2ccc(OC)c(OC)c2)C3=O)CC1 | < 0.005 µM | – | – | –
8 | CC(=O)N[C@H]1CSSC[C@@H](C(N)=O)NC(=O)[C@H](Cc2ccc3ccccc3c2)NC(=O)[C@H](CCCCN)NC(=O)[C@H](Cc2c[nH]c3ccccc23)NC(=O)[C@H](Cc2ccccc2)NC1=O (Ac-CFWK[2Nal]C-NH2; disulfide 1-6) | – | – | – | Ki (Urotensin-2 receptor [13]): 0.00012 µM; EC50 (Urotensin-2 receptor [1]): 0.00054 µM
9 | COc1ccc([C@@H](CCCCNC(=O)OC(C)(C)C)N2C(=O)c3cccc(N4CCN([C@H](C)c5ccccc5)CC4)c3C2=O)cc1OC | > 10 µM | – | – | IC50 (Urotensin-2 receptor [1]; [17]): 65 µM
10 | CCN1CCN(c2cccc3c2CN([C@H](CCCNc2cncc(Cl)n2)c2ccc(OC)c(OC)c2)C3=O)CC1 | 0.062 µM | 0.5 µM | 0.001 µM | –
11 | COc1ccc(C(CCNS(=O)(=O)c2cccs2)N2C(=O)c3cccc(N4CCN([C@H](C)c5ccccc5)CC4)c3C2=O)cc1OC (stereo not given in full) | 0.27 µM | – | 0.12 µM | –
12 | COc1ccc(CN2C(=O)c3cccc(N4CCN(Cc5c(F)cccc5F)CC4)c3C2=O)cc1OC | 0.31 µM | – | 1 µM | half-life [14]: < 3 min
13 | COc1ccc([C@@H](CCCN(C)S(=O)(=O)c2cccs2)N2Cc3c(cccc3N3CCN(C4CC4)CC3)C2=O)cc1OC | – | 1.2 µM | – | –
14 | COc1ccc(C(CCCNS(=O)(=O)c2cccs2)N2C(=O)c3cccc(N4CCN([C@H](C)c5ccccc5)CC4)c3C2=O)cc1OC (stereo not given in full) | – | 0.25 µM | – | –
15 | COc1ccc(CN2C(=O)c3cccc(N4CCN(Cc5ccccc5)CC4)c3C2=O)cc1OC | 0.16 µM | – | – | half-life [14]: < 3 min
16 | COc1ccc([C@@H](CCCNC(=O)c2cnoc2C)N2Cc3c(cccc3N3CCN([C@H](C)c4ccccc4)CC3)C2=O)cc1OC | 0.015 µM | 0.32 µM | – | IC50 (Urotensin-2 receptor [1]; [17]): 0.006 µM
17 | COc1ccc(C(CNS(=O)(=O)c2cccs2)N2C(=O)c3cccc(N4CCN([C@@H](C)c5ccccc5)CC4)c3C2=O)cc1OC (stereo not given in full) | 0.29 µM | – | – | IC50 (Urotensin-2 receptor [1]; [17]): 0.075 µM

More lines, main results first:

Row | Ki (Urotensin-2 receptor [2]) | IC50 (Urotensin-2 receptor [3]) | IC50 (Urotensin-2 receptor [12]) | Compound | also measured
18 | 0.008 µM | 0.062 µM | – | CCN1CCN(c2cccc3c2CN([C@H](CCCNc2cncc(OC)n2)c2ccc(OC)c(OC)c2)C3=O)CC1 | IC50 (Urotensin-2 receptor [1]; [17]): 0.004 µM
19 | 0.041 µM | 0.32 µM | – | Cc1cc(NC(=O)NCCN2CCC(O)(Cc3ccccc3)CC2)c2ccccc2n1 [PALOSURAN] | IC50 (Urotensin-2 receptor [1]; [17]): > 75 µM
20 | 0.54 µM | – | 0.11 µM | COc1ccc(C(CCNC(=O)OC(C)(C)C)N2C(=O)c3cccc(N4CCN([C@@H](C)c5ccccc5)CC4)c3C2=O)cc1OC (stereo not given in full) | –
21 | < 0.006 µM | – | – | COc1ccc([C@@H](CCCN(C)S(=O)(=O)c2cccs2)N2Cc3c(cccc3N3CCN(C)CC3)C2=O)cc1OC | –
22 | – | 1.9 µM | – | COc1ccc(CN2C(=O)c3cccc(N4CCN([C@H](C)c5ccccc5)CC4)c3C2=O)cc1OC | half-life [14]: 29 min; bioavailability [15]: 33%; half-life [16]: 240 min
23 | 0.43 µM | – | 0.12 µM | COc1ccc(C(CNC(=O)OC(C)(C)C)N2C(=O)c3cccc(N4CCN([C@@H](C)c5ccccc5)CC4)c3C2=O)cc1OC (stereo not given in full) | –
24 | 0.025 µM | 0.051 µM | – | CCN1CCN(c2cccc3c2CN([C@H](CCCNS(=O)(=O)c2cn(C)c(C)n2)c2ccc(OC)c(OC)c2)C3=O)CC1 | IC50 (Urotensin-2 receptor [1]): 0.023 µM
25 | – | – | 0.014 µM | CCN1CCN(c2cccc3c2[C@H]2CCC[C@H](c4ccc(OC)c(OC)c4)N2C3=O)CC1 | –
26 | – | 0.5 µM | – | COc1ccc([C@@H](CCCN(C)S(=O)(=O)c2cccs2)N2Cc3c(cccc3N3CCN(C(C)C)CC3)C2=O)cc1OC | –
